Assay results: ChEMBL document CHEMBL1142927, “Novel 3-iodo-8-ethoxypyrazolo[5,1-c][1,2,4]benzotriazine 5-oxide as promising lead for design of alpha5-inverse agonist useful tools for therapy of mnemonic damage” (Bioorg Med Chem, 2007)
Active and inactive are the calls of the source. The calls are words filed in the database; no cut-off is given here.

Key:
[1] = Displacement of [3H]flumazenil from bovine brain cortex GABAA/Bz receptor; set-up: species or system Bos taurus
How it was run: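 Bovine cerebral cortex membranes in 50 mM Tris-citrate pH 7.4, [3H]Ro 15-1788 (70.8 Ci/mmol) as radioligand. […] At least six concentrations used, curve-fitted, Ki by Cheng–Prusoff; means ± SEM of five determinations in triplicate.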

[2] = system: Mus musculus; experiment: Effect on motor coordination in CD1 Albino mouse assessed as number of falls in 30 secs at 10 mg/kg, po […] by rotarod test relative to control; format: functional
[3] = system: Mus musculus; experiment: Anticonvulsant activity against pentylenetetrazole-induced seizure in CD1 Albino mouse assessed as latency at 3 mg/kg, po; format: functional
How it was run: (§1)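 Male CD-1 mice (22–24 g) dosed po in 1% carboxymethylcellulose (10 ml/kg); PTZ 90 mg/kg sc given 30 min later. Occurrence of clonic generalized convulsions noted over 30 min and expressed as percent of animals protected; latency (s) also recorded. Means ± SEM; ANOVA with Scheffe post-hoc test, Student's two-tailed t-test for pairs of means.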

[4] = system: Mus musculus; experiment: Anticonvulsant activity against pentylenetetrazole-induced seizure in CD1 Albino mouse at 10 mg/kg, po; format: functional; how it was run: as §1
[5] = system: Mus musculus; experiment: Effect on motor coordination in CD1 Albino mouse assessed as number of falls in 30 secs at 3 mg/kg, po […] by rotarod test relative to control; format: functional
[6] = biological target: GABA-A receptor; alpha-1/beta-2/gamma-2 (Rattus norvegicus, UniProt P18508+P62813+P63138); experiment: Displacement of [3H]Ro15-1788 from rat recombinant GABA alpha-1-beta-2-gamma-2 receptor expressed in HEK293 cells; format: cell-based
How it was run: (§2)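 Crude membranes from clonal mammalian cells expressing recombinant subtypes, grown in MEM/EBSS with 10% FCS at 37 °C, 5% CO2. Membranes resuspended in 10 mM potassium phosphate pH 7.4 with 100 mM KCl. Ki from three independent experiments run in triplicate, means ± SEM.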

[7] = system: Mus musculus; experiment: Anticonvulsant activity against pentylenetetrazole-induced seizure in CD1 Albino mouse at 30 mg/kg, po; format: functional; how it was run: as §1
[8] = biological target: GABA-A receptor alpha-5/beta-2/gamma-2 (Rattus norvegicus); experiment: Displacement of [3H]Ro-151788 from rat recombinant GABA alpha-5-beta-2-gamma-2 receptor expressed in HEK293 cells
[9] = biological target: GABA A receptor alpha-3/beta-2/gamma-2 (Rattus norvegicus, UniProt P18508+P20236+P63138); experiment: Displacement of [3H]Ro15-1788 from rat recombinant GABA alpha-3-beta-2-gamma-2 receptor expressed in HEK293 cells; format: cell-based; how it was run: as §2
[10] = system: Mus musculus; experiment: Anticonvulsant activity against pentylenetetrazole-induced seizure in CD1 Albino mouse at 3 mg/kg, po; format: functional; how it was run: as §1
[11] = system: Mus musculus; experiment: Anxiogenic-like effect in CD1 Albino mouse assessed as decrease in number of transfers from one compartment to another at 10 mg/kg in light-dark box test; format: functional, organism-based; set-up: dose 10 mg/kg
How it was run: (§3)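 Light/dark box test in male CD-1 mice dosed 30 min beforehand in 1% CMC vehicle. Number of transfers between compartments and time spent in the illuminated side counted over 5 min. Statistics by ANOVA with Fischer's test versus controls.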

[12] = system: Mus musculus; experiment: Effect on learning and memory performance in CD1 Albino mouse assessed as cognition enhancement at 3 mg/kg, po; format: functional, organism-based; set-up: dose 3 mg/kg
How it was run: (§4)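 Passive avoidance test in male CD-1 mice dosed po 30 min before training, with retention tested 24 h later. Read-out was the difference in latency (s) to enter the dark compartment between training and retention. Means ± SEM of 9–10 mice; ANOVA with Fischer's test.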

[13] = species on record: Mus musculus; experiment: Anxiogenic-like effect in CD1 Albino mouse assessed as decrease in time spent in light compartment in light-dark box test; format: functional, organism-based; how it was run: as §3
[14] = system: Mus musculus; experiment: Decrease in ethanol-induced sleeping time in CD1 Albino mouse at 3 mg/kg, po relative to control; format: functional, organism-based; set-up: dose 3 mg/kg
How it was run: (§5)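 Male CD-1 mice given drug po in 1% CMC, then ethanol 4 g/kg ip 30 min later. Sleep time taken as duration of loss of righting reflex, capped at 210 min. Means ± SEM of 5–16 mice; ANOVA with Fischer's test versus controls.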

[15] = system: Mus musculus; experiment: Effect on motor coordination in CD1 Albino mouse assessed as number of falls in 30 secs at 30 mg/kg, po […] by rotarod test relative to control; format: functional
[16] = system: Mus musculus; experiment: Effect on learning and memory performance in CD1 Albino mouse assessed as cognition enhancement at 10 mg/kg, po; format: functional, organism-based; set-up: dose 10 mg/kg; how it was run: as §4
[17] = system: Mus musculus; experiment: Decrease in ethanol-induced sleeping time in CD1 Albino mouse at 10 mg/kg, po relative to control; format: functional, organism-based; set-up: dose 10 mg/kg; how it was run: as §5

Chain of GABA A receptor alpha-3/beta-2/gamma-2 (P18508 whole entry): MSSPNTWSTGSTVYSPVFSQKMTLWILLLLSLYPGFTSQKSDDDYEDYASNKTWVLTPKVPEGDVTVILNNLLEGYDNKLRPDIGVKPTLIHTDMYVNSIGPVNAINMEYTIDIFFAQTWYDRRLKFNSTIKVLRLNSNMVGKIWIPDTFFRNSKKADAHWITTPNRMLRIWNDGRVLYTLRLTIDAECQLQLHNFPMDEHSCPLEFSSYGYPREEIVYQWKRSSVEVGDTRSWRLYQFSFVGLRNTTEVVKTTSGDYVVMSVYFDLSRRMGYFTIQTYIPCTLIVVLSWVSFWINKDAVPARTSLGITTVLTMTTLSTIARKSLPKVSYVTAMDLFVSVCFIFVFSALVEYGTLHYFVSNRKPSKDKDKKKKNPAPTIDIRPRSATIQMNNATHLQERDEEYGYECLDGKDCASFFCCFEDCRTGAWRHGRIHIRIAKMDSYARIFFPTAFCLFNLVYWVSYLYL
Chain of GABA A receptor alpha-3/beta-2/gamma-2 (P20236 whole entry): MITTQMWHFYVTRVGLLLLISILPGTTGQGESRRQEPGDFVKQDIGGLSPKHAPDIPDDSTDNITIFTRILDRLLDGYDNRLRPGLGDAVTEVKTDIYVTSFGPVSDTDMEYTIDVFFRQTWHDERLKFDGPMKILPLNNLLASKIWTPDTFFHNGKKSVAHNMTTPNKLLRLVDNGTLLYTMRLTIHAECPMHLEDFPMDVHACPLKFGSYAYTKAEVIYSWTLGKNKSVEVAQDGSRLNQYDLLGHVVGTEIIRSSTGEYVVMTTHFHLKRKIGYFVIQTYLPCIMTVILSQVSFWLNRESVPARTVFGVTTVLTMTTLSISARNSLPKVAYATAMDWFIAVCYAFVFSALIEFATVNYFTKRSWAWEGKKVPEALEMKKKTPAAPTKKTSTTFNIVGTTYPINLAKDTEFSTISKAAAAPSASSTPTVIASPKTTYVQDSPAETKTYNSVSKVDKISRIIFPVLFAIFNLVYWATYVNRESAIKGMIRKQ
Chain of GABA A receptor alpha-3/beta-2/gamma-2 (P63138 whole entry): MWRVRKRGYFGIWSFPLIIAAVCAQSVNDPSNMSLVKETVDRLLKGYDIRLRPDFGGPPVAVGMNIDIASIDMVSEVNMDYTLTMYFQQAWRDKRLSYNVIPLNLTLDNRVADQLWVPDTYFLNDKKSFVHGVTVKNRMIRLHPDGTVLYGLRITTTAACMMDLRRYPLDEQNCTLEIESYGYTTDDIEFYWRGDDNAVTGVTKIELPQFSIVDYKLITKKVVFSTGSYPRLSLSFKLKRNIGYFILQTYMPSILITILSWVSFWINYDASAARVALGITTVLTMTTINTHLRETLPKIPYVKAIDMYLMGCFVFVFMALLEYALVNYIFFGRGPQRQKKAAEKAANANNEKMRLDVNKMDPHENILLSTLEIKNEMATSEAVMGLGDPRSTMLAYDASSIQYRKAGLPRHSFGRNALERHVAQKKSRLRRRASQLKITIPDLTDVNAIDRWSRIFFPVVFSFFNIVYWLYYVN
Chain of GABA-A receptor; alpha-1/beta-2/gamma-2 (P18508 whole entry): as the sequence (P18508 whole entry) above
Chain of GABA-A receptor; alpha-1/beta-2/gamma-2 (P62813 whole entry): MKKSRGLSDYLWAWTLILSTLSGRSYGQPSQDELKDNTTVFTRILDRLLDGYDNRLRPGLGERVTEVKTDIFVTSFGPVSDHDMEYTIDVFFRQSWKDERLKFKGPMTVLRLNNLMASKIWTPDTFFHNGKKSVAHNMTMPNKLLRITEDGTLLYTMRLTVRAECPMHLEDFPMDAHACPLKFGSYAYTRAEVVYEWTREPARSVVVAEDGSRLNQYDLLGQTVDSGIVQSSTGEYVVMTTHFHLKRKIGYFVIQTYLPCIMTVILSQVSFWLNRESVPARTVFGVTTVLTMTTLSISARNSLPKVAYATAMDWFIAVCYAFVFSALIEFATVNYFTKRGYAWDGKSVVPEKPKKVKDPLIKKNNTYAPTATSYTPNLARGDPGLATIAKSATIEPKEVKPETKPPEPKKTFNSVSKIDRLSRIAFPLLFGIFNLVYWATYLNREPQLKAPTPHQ
Chain of GABA-A receptor; alpha-1/beta-2/gamma-2 (P63138 whole entry): as the sequence (P63138 whole entry) above

C#CCOc1ccc2c(c1)n1ncc(I)c1n[n+]2[O-]
Ki [1]: 0.8 nM

CCCCOc1ccc2c(c1)n1ncc(I)c1n[n+]2[O-]
Ki [1]: 5.4 nM

[O-][n+]1nc2c(I)cnn2c2cc(Br)ccc21
Ki [1]: 14 nM

Cc1ccc2c(c1)n1ncc(Cl)c1n[n+]2[O-]
Ki [1]: 196 nM

CCOc1ccc2c(c1)n1ncc(Br)c1n[n+]2[O-]
Ki [1]: 36.9 nM

Cc1ccc2c(c1)n1ncc(I)c1n[n+]2[O-]
Ki [1]: 12 nM

CCOc1ccc2nnc3c(I)cnn3c2c1
Activity [2]: 0.7
Activity [3]: 237.7 s
Activity [4]: 0%
Activity [5]: 0.3
Ki [6]: 13.8 nM
Activity [7]: 0%
Ki [8]: 95 nM
Ki [1]: 18 nM
Ki [9]: 133 nM
Activity [10]: 0%

CCOc1ccc2n[n+]([O-])c3c(Br)cnn3c2c1
Ki [1]: 15.6 nM

COc1ccc2c(c1)n1ncc(I)c1n[n+]2[O-]
Ki [1]: 13.5 nM

CSc1ccc2c(c1)n1ncc(I)c1n[n+]2[O-]
Ki [1]: 15.8 nM

COCCOc1ccc2c(c1)n1ncc(I)c1n[n+]2[O-]
Ki [1]: 37 nM

CCOc1ccc2c(c1)n1ncc(I)c1n[n+]2[O-]
Activity [2]: 0.2
Activity [4]: 0%
Activity [5]: 0.2
Activity [11]: Active
Activity [12]: Active
Ki [6]: 4.1 nM
Activity [13]: Active
Activity [7]: 0%
Activity [14]: Active
Activity [15]: 0.2
Ki [8]: 99 nM
Activity [16]: Active
Activity [17]: Active
Ki [1]: 4.8 nM
Ki [9]: 34 nM
Activity [10]: 10%

CCOc1ccc2n[n+]([O-])c3c(I)cnn3c2c1
Activity [2]: 0.4
Activity [3]: 293.4 s
Activity [4]: 12.5%
Activity [12]: Active
Ki [6]: 2.6 nM
Activity [13]: Active
Activity [15]: 0.6
Ki [8]: 70 nM
Activity [16]: Active
Ki [1]: 1.7 nM
Ki [9]: 12.3 nM
Activity [10]: 0%

CC(C)Oc1ccc2c(c1)n1ncc(I)c1n[n+]2[O-]
Ki [1]: 42 nM

CCOc1ccc2c(c1)n1ncc(Cl)c1n[n+]2[O-]
Ki [1]: 160 nM

Cc1ccc2c(c1)n1ncc(Br)c1n[n+]2[O-]
Ki [1]: 53.2 nM

CCCOc1ccc2c(c1)n1ncc(I)c1n[n+]2[O-]
Ki [1]: 12 nM

CN1C(=O)CN=C(c2ccccc2)c2cc(Cl)ccc21 [DIAZEPAM]
Activity [5]: 1.2
Ki [1]: 10 nM
Activity [10]: 100%

[O-][n+]1nc2c(Cl)cnn2c2cc(Cl)ccc21
Ki [1]: 374 nM

[O-][n+]1nc2c(Br)cnn2c2cc(I)ccc21
Ki [1]: 81 nM

[O-][n+]1nc2c(Br)cnn2c2cc(Cl)ccc21
Ki [1]: 120 nM

[O-][n+]1nc2c(Cl)cnn2c2cc(Br)ccc21
Ki [1]: 332 nM

[O-][n+]1nc2c(I)cnn2c2cc(OCCCl)ccc21
Ki [1]: 62 nM

CCCCCOc1ccc2c(c1)n1ncc(I)c1n[n+]2[O-]
Ki [1]: 6.5 nM

Clc1ccc2nnc3c(I)cnn3c2c1
Ki [1]: 22.8 nM

CN(C)CCOc1ccc2c(c1)n1ncc(I)c1n[n+]2[O-]
Ki [1]: 233 nM

[O-][n+]1nc2c(Br)cnn2c2cc(Br)ccc21
Ki [1]: 73 nM

[O-][n+]1nc2c(I)cnn2c2cc(OCC3CC3)ccc21
Ki [1]: 7.6 nM

[O-][n+]1nc2c(I)cnn2c2cc(O)ccc21
Ki [1]: 1700 nM

[O-][n+]1nc2c(I)cnn2c2cc(I)ccc21
Ki [1]: 14 nM

[O-][n+]1nc2c(Cl)cnn2c2cc(I)ccc21
Ki [1]: 202 nM
